These results are taken from paper PMC3828798 (Journal of the American Heart Association: Cardiovascular …, 2013).

This data set addresses Recombinant angiotensin converting enzyme 2 (rACE2) (Homo sapiens, UniProt Q9BYF1). The data set is described as follows: ACE2 proteolysis assay of pyr‐1‐apelin‐13 and APLN analogues. The conditions noted are these: rACE2 in Tris buffer pH 8.0; HPLC coupled with MALDI‐TOF; Figures S8 and S9. In kind it is in vitro ADME. In short, it runs like this:
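Quenched with 100 mmol/L EDTA pH 7.0. C18 reverse-phase HPLC, 10–45% acetonitrile/0.1% TFA, detection at 220 nm. Hydrolysis taken from substrate and product peak areas; masses confirmed by MALDI-TOF.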

Recombinant angiotensin converting enzyme 2 (rACE2), sequence (Q9BYF1 18-805): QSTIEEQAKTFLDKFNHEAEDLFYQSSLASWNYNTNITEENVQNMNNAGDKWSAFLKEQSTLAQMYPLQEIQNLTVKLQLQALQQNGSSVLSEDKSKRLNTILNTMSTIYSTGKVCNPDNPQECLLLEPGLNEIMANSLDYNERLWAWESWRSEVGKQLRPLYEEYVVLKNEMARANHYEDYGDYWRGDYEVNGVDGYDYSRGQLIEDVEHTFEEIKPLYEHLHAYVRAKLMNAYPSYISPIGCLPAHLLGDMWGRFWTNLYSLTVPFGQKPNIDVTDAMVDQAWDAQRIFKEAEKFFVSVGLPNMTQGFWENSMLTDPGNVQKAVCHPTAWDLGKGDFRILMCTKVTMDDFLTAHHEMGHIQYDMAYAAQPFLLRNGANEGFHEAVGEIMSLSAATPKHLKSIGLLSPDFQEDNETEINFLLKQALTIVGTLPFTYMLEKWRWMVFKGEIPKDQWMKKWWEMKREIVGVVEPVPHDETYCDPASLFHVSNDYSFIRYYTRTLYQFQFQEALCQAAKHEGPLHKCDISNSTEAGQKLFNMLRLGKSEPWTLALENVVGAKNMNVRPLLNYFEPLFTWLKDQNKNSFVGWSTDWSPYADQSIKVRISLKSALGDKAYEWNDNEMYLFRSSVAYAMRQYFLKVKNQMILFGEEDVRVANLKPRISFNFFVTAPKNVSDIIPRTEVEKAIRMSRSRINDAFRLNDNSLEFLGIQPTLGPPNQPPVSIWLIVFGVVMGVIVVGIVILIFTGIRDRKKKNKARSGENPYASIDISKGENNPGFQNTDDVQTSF

Take “pyr‐1‐apelin‐13 (QRPRLSHKGPMPF; Apelin-13 N-terminal pyroglutamate; UniProt Q9ULZ1 65-77, looked up, fragment)”: the “susceptibility to ACE2‐mediated proteolysis (result in words)” value is “efficient ACE2‐mediated cleavage”.
